These results are taken from ChEMBL document CHEMBL5260841, “Discovery of N-(4-(6-Acetamidopyrimidin-4-yloxy)phenyl)-2-(2-(trifluoromethyl)phenyl)acetamide (CHMFL-FLT3-335) as a Potent FMS-like Tyrosine Kinase 3 Internal Tandem Duplication (FLT3-ITD) Mutant Selective Inhibitor for Acute Myeloid Leukemia” (J Med Chem, 2019).

The subject of series [1] is BaF3. The series can be described thus: Antiproliferative activity against mouse BaF3 cells transfected with TEL fused PDGFRbeta assessed as cell growth inhibition incubated for 72 hrs by CCK-8 assay. The class given is functional. Put shortly:
(§1)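 Kinase-transformed isogenic BaF3 lines grown in RPMI 1640 with 10% FBS, 2% L-glutamine and pen/strep at 37 °C, 5% CO2. Seeded at 1500-3000 cells/well and treated with a compound concentration series for 72 h. Viability read by CCK8 absorbance at 450 nm.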
In general terms: Tetrazolium dyes change colour on reduction, which living cells bring about.

In series [2] the test system is MV4-11. The series can be described thus: Induction of apoptosis in human MV4-11 cells harboring FLT3-ITD mutant assessed as increase in cleaved caspase-3 level incubated for 24 hrs by Western blot analysis. Type of series: functional, cell-based. The following applies: dose 0.1-3 µM. In general terms: A western blot detects proteins with antibodies after separation by electrophoresis.

A further series has as its system MOLM-14. Nature of the series: Antiproliferative activity against human MOLM-14 cells transfected with FLT3-ITD mutant assessed as cell growth inhibition incubated for 72 hrs by CCK-8 assay. Type of series: functional. In a few lines: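 Cells kept at 37 °C, 5% CO2. MV4-11 grown in IMDM with 10% FBS. MOLM13, MOLM14, U937 and HL-60 grown in RPMI 1640 with 10% FBS. OCI-AML-2 grown in α-MEM with 20% FBS. Seeded at 1500-3000 cells/well and exposed to a concentration series for 72 h. Viability read by CCK8 absorbance at 450 nm.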

A short description of series [3]: Half life in Sprague-Dawley rat at 10 mg/kg, po. Type of series: ADME, organism-based. The following applies: in vivo. Put shortly: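 Sprague-Dawley rats were dosed either intravenously at 1 mg/kg or by oral gavage at 10 mg/kg. Plasma PK parameters were AUC(0-t), AUC(0-∞), MRT(0-t), T1/2, Tmax, Vz, CLz, Cmax and F%. Values are the mean ± SD of three independent animals.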

Series [4] relates to MV4-11. Nature of the series: Antitumor activity against human MV4-11 cells xenografted in nu/nu mouse assessed as inhibition of tumor growth at 50 mg/kg/day, po administered via gavage for 28 days relative to control. The conditions noted are these: MV4-11, 672 h, time 28 day, read-out: TGI. Type of series: functional. Put shortly: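 MV4-11 cells implanted in mice. Once tumours reached a mean of about 200 mm3, mice were dosed orally once daily for 28 days with vehicle or 25, 50 or 100 mg/kg/day. Tumour size and body weight tracked relative to starting values; final tumour weight also recorded.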
(A xenograft is tissue or cells of one species grown in another, often human tumour cells in immunodeficient mice.)

The subject of series [5] is BaF3. The series can be described thus: Antiproliferative activity against mouse BaF3 cells transfected with FLT3 ITD F691L mutant assessed as cell growth inhibition incubated for 72 hrs by CCK-8 assay. The class given is functional. In a few lines:
as §1

For series [6], the target named is T1, Signal transducer and activator of transcription 5A (Homo sapiens) (UniProt P42229).
T1 sequence (whole entry): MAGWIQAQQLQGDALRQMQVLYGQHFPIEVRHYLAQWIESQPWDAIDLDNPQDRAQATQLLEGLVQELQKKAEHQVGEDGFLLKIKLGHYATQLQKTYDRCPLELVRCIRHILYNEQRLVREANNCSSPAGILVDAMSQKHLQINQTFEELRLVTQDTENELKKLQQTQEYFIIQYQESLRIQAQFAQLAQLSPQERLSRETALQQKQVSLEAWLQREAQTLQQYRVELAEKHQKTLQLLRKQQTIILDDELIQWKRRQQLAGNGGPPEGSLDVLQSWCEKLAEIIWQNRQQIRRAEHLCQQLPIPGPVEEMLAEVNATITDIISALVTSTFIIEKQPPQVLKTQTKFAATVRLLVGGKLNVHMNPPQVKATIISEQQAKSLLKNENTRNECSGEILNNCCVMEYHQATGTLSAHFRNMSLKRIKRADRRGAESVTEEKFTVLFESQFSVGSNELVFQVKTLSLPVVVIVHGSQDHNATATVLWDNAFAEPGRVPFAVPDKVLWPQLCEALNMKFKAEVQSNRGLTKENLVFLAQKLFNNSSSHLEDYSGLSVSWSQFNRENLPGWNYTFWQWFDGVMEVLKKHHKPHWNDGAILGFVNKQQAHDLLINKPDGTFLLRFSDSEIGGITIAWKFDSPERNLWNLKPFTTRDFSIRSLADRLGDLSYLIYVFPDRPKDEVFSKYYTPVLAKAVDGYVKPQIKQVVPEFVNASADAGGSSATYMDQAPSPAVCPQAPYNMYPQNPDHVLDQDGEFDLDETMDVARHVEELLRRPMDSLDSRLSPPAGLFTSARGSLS
Nature of the series: Inhibition of STAT5 phosphorylation at Tyr694 residue in human MV4-11 cells harboring FLT3-ITD mutant incubated for 4 hrs by Western blot analysis. Type of series: cell-based. The conditions noted are these: dose 0.01-3 µM. Put shortly:
(§2)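 Cells were exposed to the compound at a series of concentrations for 4 h, and whole-cell lysates were analysed by Western blot. MV4-11 cells were grown in IMDM with 10% FBS. MOLM13 and MOLM14 cells were grown in RPMI 1640 with 10% FBS. All cultures were kept at 37 °C with 5% CO2.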

Another series has as its system MOLM-13. Nature of the series: Induction of apoptosis in human MOLM-13 cells harboring FLT3-ITD mutant assessed as increase in cleaved PARP level incubated for 24 hrs by Western blot analysis. The class given is functional, cell-based. The conditions noted are these: dose 0.1-3 µM.
The test system of series [7] is BaF3. Nature of the series: Antiproliferative activity against mouse BaF3 cells assessed as cell growth inhibition incubated for 72 hrs by CCK-8 assay. Type of series: functional. In a few lines: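 Parental BaF3 cells grown in RPMI 1640 with 10% FBS and 100 ng/ml IL-3 at 37 °C, 5% CO2. Plated at 1500-3000 cells/well and exposed to graded compound concentrations for 72 h. Proliferation read by CCK8 absorbance at 450 nm.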

Series [8] has as its target T1, Signal transducer and activator of transcription 5A (Homo sapiens). Nature of the series: Inhibition of STAT5 phosphorylation at Tyr694 residue in human MOLM-14 cells harboring FLT3-ITD mutant incubated for 4 hrs by Western blot analysis. The class given is cell-based. The conditions noted are these: dose 0.01-3 µM. Put shortly: as §2

Consider `CC(=O)Nc1cc(Oc2ccc(NC(=O)Cc3ccccc3C(F)(F)F)cc2)ncn1`, for which the GI50 in the series on BaF3 [1] is 40 nM; in the series with MOLM-14 it was 343 nM; with BaF3 [5], > 10000 nM; with BaF3 [7], > 10000 nM. Moreover, the Activity result in the series with MV4-11 [2] and with MOLM-13 was “Dose-Dependent Effect” in each case. The same molecule had a half-life in series [3] of 2.8 h. The inhibition in vivo at 50 mg/kg/day with MV4-11 [4] is 68%. Besides, the inhibition result in series [6] and in series [8] was “Dose-Dependent Effect” throughout.

By GI50 is commonly meant the concentration at which growth is held to half of that of the control. For orientation: half-life means the time needed for the level to fall by half in the phase considered.
